# Measurements as given in ChEMBL document CHEMBL4376891, “Benzenesulfonamide Derivatives as Calcium/Calmodulin-Dependent Protein Kinase Inhibitors and Antiviral Agents against Dengue and Zika Virus Infections” (J Med Chem, 2020).
# Calls of active or inactive are those of the source. No cut-off for these calls is given here.
# Tests used:
# dengue virus type 2 [1] = assay: Antiviral activity against DENV-2 NGC-N infected in Stat1-/- mouse assessed as time delay in mouse mortality at 2 mg/kg/day, po dosed immediately following viral infection followed by daily dosing for 6 days (reference value: 9 days); format: functional
# dengue virus type 2 [2] = assay: Antiviral activity against DENV-2 NGC-N infected in Stat1-/- mouse assessed as overall mouse survival at 8 mg/kg, po dosed immediately following viral infection followed by daily dosing for 6 days (reference value: 0%); format: functional; details: 144 h
# Zika virus [3] = assay: Antiviral activity against Zika virus infected in human BE(2)-C cells assessed as NS3 protein expression at 6.25 uM treated during 3 to 24 hrs post infection by Western blot analysis (reference value: 100%); format: functional
# Summary of the method: (§1)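 Time-of-addition design: BE(2)C cells were infected with DENV-2 or ZIKV at MOI 1. Compound at 3.125 or 6.25 μM was present either during adsorption (0–3 hpi) or afterward (3–24 hpi). Viral protein was immunoblotted against actin, with the ratio as % of the solvent control.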
# Zika virus [4] = assay: Antiviral activity against Zika virus infected in human BE(2)-C cells assessed as NS3 protein expression at 3.125 uM treated during 3 to 24 hrs post infection by Western blot analysis (reference value: 100%); format: functional; summary of the method: as §1
# BE(2)-C = assay: Cytotoxicity against human BE(2)-C cells assessed as reduction in cell viability up to 12.5 uM incubated overnight by LDH assay relative to control; format: cell-based
# Summary of the method: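 BE(2)C cells (RPMI 1640, 10% FBS) exposed overnight to compound at concentrations up to 12.5 μM; XTT (proliferation) or LDH release (cytotoxicity) read by absorbance at 490 nm. Values normalized to solvent control (%), mean ± SD of 3 independent experiments.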
# dengue virus type 2 [5] = assay: Antiviral activity against Dengue virus 2 infected in human BE(2)-C cells assessed as NS3 protein expression at 6.25 uM incubated for 48 hrs by Western blot analysis (reference value: 100%); format: functional
# Summary of the method: (§2)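 BE(2)C neuroblastoma cells in RPMI 1640 with 10% FBS were infected with DENV-2 PL046 at MOI 0.1 for 48 h, without or with compound at increasing concentrations. NS3 was immunoblotted with actin as loading control. The NS3:actin densitometry ratio was expressed as % of the DMSO control. Mean ± SD of 3 independent experiments.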
# dengue virus type 2 [6] = assay: Antiviral activity against Dengue virus 2 infected in human BE(2)-C cells assessed as NS3 protein expression incubated for 48 hrs by Western blot analysis; format: functional, organism-based; summary of the method: as §2
# Zika virus [7] = assay: Antiviral activity against Zika virus infected in human HMC3 cells assessed as reduction in NS3 protein expression at 1.56 to 12.5 uM incubated for 24 hrs by immunofluorescence microscopy; format: functional, organism-based
# Zika virus [8] = assay: Antiviral activity against Zika virus infected in human HMC3 cells assessed as reduction in viral progeny production at 1.56 to 12.5 uM incubated for 48 hrs by Virus titer assay; format: functional, organism-based
# Summary of the method: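 HMC3 microglia were grown in MEM with 10% FBS and infected with ZIKV PRVABC59 (MOI 0.1) for 48 h at the specified concentrations. Viral protein was read by immunofluorescence with Hoechst nuclear stain. Infectious progeny was titred by plaque assay on Vero cells (log PFU/mL). DMSO served as the solvent control.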
# Zika virus [9] = assay: Antiviral activity against Zika virus infected in human BE(2)-C cells assessed as NS3 protein expression at 0.78 uM incubated for 48 hrs by Western blot analysis (reference value: 100%); format: functional
# Summary of the method: (§3)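 BE(2)C cells were infected with ZIKV PRVABC59 at MOI 0.1 for 48 h, with or without compound at increasing concentrations. Viral protein was immunoblotted with actin as loading control. The band-density ratio was given as % of the solvent control. Mean ± SD, 3 independent experiments.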
# Zika virus [10] = assay: Antiviral activity against Zika virus infected in human BE(2)-C cells assessed as NS3 protein expression at 3.125 uM incubated for 48 hrs by Western blot analysis (reference value: 100%); format: functional; summary of the method: as §3
# Zika virus [11] = assay: Antiviral activity against Zika virus infected in human BE(2)-C cells assessed as reduction inNS3 protein expression at 3.125 to 6.25 uM treated during 0 to 3 hrs post infection by Western blot analysis; format: functional, organism-based; summary of the method: as §1
# dengue virus type 2 [12] = assay: Antiviral activity against Dengue virus 2 infected in human BE(2)-C cells assessed as reduction in NS3 protein expression at 3.125 to 6.25 uM treated during 3 to 24 hrs post infection by Western blot analysis; format: functional, organism-based; summary of the method: as §1
# dengue virus type 2 [13] = assay: Antiviral activity against Dengue virus 2 infected in human BE(2)-C cells assessed as reduction in viral entry at 3.125 to 6.25 uM incubated for 90 mins by plaque-forming assay; format: functional, organism-based
# Summary of the method: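 Virus entry: BE(2)C cells were incubated with DENV-2 or ZIKV for 90 min at 4 °C and washed cold. Cells were then treated with 3.125 or 6.25 μM compound at 37 °C for 1 h. Non-internalized virus was inactivated with 0.1 M glycine, pH 3, for 5 min. Cells were lysed by needle passage, and internalized virus was titrated by plaque assay. Mean ± SD, n = 3.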
# Zika virus [14] = assay: Antiviral activity against Zika virus infected in human BE(2)-C cells assessed as suppression of viral-induced CaMKIIalpha activation at 3.125 uM incubated for 4 hrs by confocal microscopy; format: functional, organism-based
# dengue virus type 2 [15] = assay: Antiviral activity against Dengue virus 2 infected in human BE(2)-C cells assessed as suppression of viral-induced CaMKIIalpha activation at 3.125 uM incubated for 4 hrs by confocal microscopy; format: functional, organism-based
# dengue virus type 2 [16] = assay: Antiviral activity against DENV-2 NGC-N infected in Stat1-/- mouse assessed as reduction in viral load at 4 to 8mg/kg/day, po dosed immediately following viral infection followed by daily dosing for 3 day; format: functional, organism-based
# Summary of the method: (§4)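 Stat1-/- mice infected with DENV-2 NGC-N (1x10⁵ PFU iv) or ZIKV PRVABC59 (5x10⁴ PFU sc, footpad), with oral dosing or PBS starting immediately. Serum was taken from the submandibular vein on day 3 post-infection. Viremia was measured by plaque assay and reported as individual values and mean; n = 5.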
# Zika virus [17] = assay: Antiviral activity against Zika virus infected in Stat1-/- mouse assessed as reduction in viral load at 4 to 8mg/kg/day, po dosed immediately following viral infection followed by daily dosing for 3 days; format: functional, organism-based; summary of the method: as §4
# dengue virus type 2 [18] = assay: Antiviral activity against Dengue virus 2 infected in human BE(2)-C cells assessed as NS3 protein expression at 3.125 uM treated during 3 to 24 hrs post infection by Western blot analysis (reference value: 100%); format: functional; summary of the method: as §1
# dengue virus type 2 [19] = assay: Antiviral activity against Dengue virus 2 infected in human BE(2)-C cells assessed as NS3 protein expression at 3.125 uM treated during 0 to 3 hrs post infection by Western blot analysis (reference value: 100%); format: functional; summary of the method: as §1
# Zika virus [20] = assay: Antiviral activity against Zika virus infected in human BE(2)-C cells transfected with shCaMKIIalpha assessed as NS3 protein expression at 3.125 uM incubated for 48 hrs by Western blot analysis (reference value: 100%); format: functional
# Zika virus [21] = assay: Antiviral activity against Zika virus infected in human BE(2)-C cells transfected with shCaMKIIalpha assessed as NS3 protein expression at 6.25 uM incubated for 48 hrs by Western blot analysis (reference value: 100%); format: functional
structure (smiles),measurement,setting,value
COc1ccc(S(=O)(=O)N(CCCC(=O)C2CCCCCC2)c2ccccc2)cc1,Time,dengue virus type 2 [1],15 days
same,survival at 8 mg/kg,dengue virus type 2 [2],60%
same,Activity,Zika virus [3],79.5%
same,Activity,Zika virus [4],97.2%
same,Activity,BE(2)-C,Non-Toxic
same,Activity,dengue virus type 2 [5],23.1%
same,Activity,dengue virus type 2 [6],Dose-dependent effect
same,Activity,Zika virus [7],Active
same,Activity,Zika virus [8],Active
same,Activity,Zika virus [9],89.6%
same,Activity,Zika virus [10],49.7%
same,Activity,Zika virus [11],Dose-dependent effect
same,Activity,dengue virus type 2 [12],inactive
same,Activity,dengue virus type 2 [13],Dose-dependent effect
same,Activity,Zika virus [14],Active
same,Activity,dengue virus type 2 [15],Active
same,Activity,dengue virus type 2 [16],Active
same,Activity,Zika virus [17],Active
same,Activity,dengue virus type 2 [18],78.3%
same,Activity,dengue virus type 2 [19],72.5%
same,Activity,Zika virus [20],101%
same,Activity,Zika virus [21],89.1%
